Publication PMC5088049 (Pharmacogenetics and genomics, 2016)
Where a chain is given by its changes, count along the chain named.

Assays:
Type in all cases: in vitro ADME
AKR1C4 Gly135Glu = biological target: T1, AKR1C4 Gly135Glu (Homo sapiens, UniProt P17516, G135E); assay: Kinetics of EXE reduction to 17β-DHE, recombinant AKR1C4 Gly135Glu; conditions: for VMAX: normalized to enzyme purity
T1 sequence (P17516 1-323 G135E): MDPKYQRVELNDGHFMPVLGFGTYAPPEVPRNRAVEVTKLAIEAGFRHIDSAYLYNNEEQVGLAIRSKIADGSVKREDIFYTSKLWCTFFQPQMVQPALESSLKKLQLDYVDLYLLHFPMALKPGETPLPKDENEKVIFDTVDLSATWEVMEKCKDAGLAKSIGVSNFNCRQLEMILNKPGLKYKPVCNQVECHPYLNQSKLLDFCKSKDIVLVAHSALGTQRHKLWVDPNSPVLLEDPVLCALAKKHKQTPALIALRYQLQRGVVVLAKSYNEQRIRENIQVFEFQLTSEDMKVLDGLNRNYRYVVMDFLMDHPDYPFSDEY

AKR1C3 Arg258Cys = AKR1C3 Arg258Cys (Homo sapiens, UniProt P42330, R258C); assay: Kinetics of EXE reduction to 17β-DHE, recombinant AKR1C3 Arg258Cys
AKR1C2 Phe46Tyr = biological target: T2, AKR1C2 Phe46Tyr (Homo sapiens, UniProt P52895, F46Y); assay: Kinetics of EXE reduction to 17β-DHE, recombinant AKR1C2 Phe46Tyr; conditions: VMAX/KM
T2 sequence (P52895 1-323 F46Y): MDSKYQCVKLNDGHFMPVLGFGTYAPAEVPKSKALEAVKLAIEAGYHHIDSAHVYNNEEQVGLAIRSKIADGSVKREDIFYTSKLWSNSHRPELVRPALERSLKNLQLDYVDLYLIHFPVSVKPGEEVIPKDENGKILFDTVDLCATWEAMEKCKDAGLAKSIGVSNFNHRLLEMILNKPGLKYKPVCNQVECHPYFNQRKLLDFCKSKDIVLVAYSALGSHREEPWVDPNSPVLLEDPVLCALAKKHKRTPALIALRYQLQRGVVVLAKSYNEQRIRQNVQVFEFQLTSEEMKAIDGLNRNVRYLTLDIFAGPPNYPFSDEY

CBR1 [1] = biological target: T3, CBR1 (Homo sapiens, UniProt P16152); assay: Metabolite identification, overnight incubation with recombinant CBR1; conditions: 200 µM EXE, 18-h incubation, 1.5 µg recombinant CBR1
T3 sequence (P16152 1-277): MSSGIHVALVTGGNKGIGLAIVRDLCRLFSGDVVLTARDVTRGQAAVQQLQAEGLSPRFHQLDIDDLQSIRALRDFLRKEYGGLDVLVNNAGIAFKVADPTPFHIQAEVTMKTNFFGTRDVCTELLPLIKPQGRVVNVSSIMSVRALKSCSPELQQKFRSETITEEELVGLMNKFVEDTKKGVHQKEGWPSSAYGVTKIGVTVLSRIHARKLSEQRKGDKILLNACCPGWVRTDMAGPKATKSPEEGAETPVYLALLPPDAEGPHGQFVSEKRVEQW
Method in brief: (§1)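 Wildtype enzyme was His-tagged, expressed in E. coli BL21 (IPTG induction), Ni-NTA purified and dialysed against PBS. It was stopped with ice-cold acetonitrile and centrifuged. UPLC/ESI+ full scan (m/z 100–450) was followed by targeted MS/MS transitions. Retention times were matched to synthetic 17α/17β-dihydro standards.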

AKR1C4 Ser145Cys = biological target: T4, AKR1C4 Ser145Cys (Homo sapiens, UniProt P17516, S145C); assay: Kinetics of EXE reduction to 17β-DHE, recombinant AKR1C4 Ser145Cys
T4 sequence (P17516 1-323 S145C): T1 sequence (P17516 1-323 G135E) with E135G, S145C

AKR1C4 = biological target: T5, AKR1C4 (Homo sapiens, UniProt P17516); assay: Kinetics of EXE reduction to 17β-DHE, recombinant AKR1C4; conditions: wildtype AKR1C4; for VMAX: normalized to enzyme purity
T5 sequence (P17516 1-323): T1 sequence (P17516 1-323 G135E) with E135G

AKR1C3 Pro180Ser = AKR1C3 Pro180Ser (Homo sapiens, UniProt P42330, P180S); assay: Kinetics of EXE reduction to 17β-DHE, recombinant AKR1C3 Pro180Ser
AKR1C3 His5Gln = AKR1C3 His5Gln (Homo sapiens, UniProt P42330, H5Q); assay: Kinetics of EXE reduction to 17β-DHE, recombinant AKR1C3 His5Gln
CBR1 [2] = biological target: T3, CBR1; assay: Kinetics of EXE reduction to 17β-DHE, recombinant CBR1; conditions: for CLINT: VMAX/KM
AKR1C2 = AKR1C2 (Homo sapiens, UniProt P52895); assay: Metabolite identification, overnight incubation with recombinant AKR1C2; conditions: 200 µM EXE, 18-h incubation, 1.5 µg recombinant AKR1C2
Method in brief: as §1

AKR1C3 Arg258Cys, sequence (P42330 whole entry R258C): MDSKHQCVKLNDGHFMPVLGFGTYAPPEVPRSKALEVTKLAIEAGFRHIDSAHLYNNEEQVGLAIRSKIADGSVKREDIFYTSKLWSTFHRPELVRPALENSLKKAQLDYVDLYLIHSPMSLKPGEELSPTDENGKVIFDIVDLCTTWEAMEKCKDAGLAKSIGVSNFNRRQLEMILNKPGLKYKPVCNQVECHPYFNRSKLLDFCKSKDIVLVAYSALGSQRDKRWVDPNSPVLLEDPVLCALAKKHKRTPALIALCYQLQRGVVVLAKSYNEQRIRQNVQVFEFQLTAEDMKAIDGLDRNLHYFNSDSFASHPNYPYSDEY
AKR1C3 His5Gln, sequence (P42330 whole entry H5Q): as the sequence (P42330 whole entry R258C) above, with H5Q, C258R counted along it
AKR1C3 Pro180Ser, sequence (P42330 whole entry P180S): as the sequence (P42330 whole entry R258C) above, with P180S, C258R counted along it
AKR1C2, sequence (P52895 whole entry): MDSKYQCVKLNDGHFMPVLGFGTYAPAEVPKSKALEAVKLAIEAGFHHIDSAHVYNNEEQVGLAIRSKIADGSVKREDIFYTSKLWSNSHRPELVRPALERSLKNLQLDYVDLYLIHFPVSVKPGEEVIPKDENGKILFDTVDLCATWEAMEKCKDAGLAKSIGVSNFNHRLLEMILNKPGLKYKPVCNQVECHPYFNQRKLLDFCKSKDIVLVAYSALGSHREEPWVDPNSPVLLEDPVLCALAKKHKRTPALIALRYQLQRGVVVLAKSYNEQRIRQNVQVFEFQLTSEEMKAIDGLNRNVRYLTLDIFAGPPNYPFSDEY

Km (AKR1C4 Gly135Glu; AKR1C4 Gly135Glu (rs11253043), 17β-DHE formation): 311 ± 75.7 µM | CLINT (AKR1C4 Gly135Glu; AKR1C4 Gly135Glu, VMAX/KM): 0.06 nL/min/mg | VMAX (AKR1C4 Gly135Glu; AKR1C4 Gly135Glu): 19.1 ± 4.2 picomoles·min^−1·mg^−1 | VMAX (AKR1C4 Gly135Glu; AKR1C4 Gly135Glu, listed as EXE): 19.1 ± 4.2 picomoles·min^−1·mg^−1 | VMAX of AKR1C4 Gly135Glu relative to wildtype (AKR1C4 Gly135Glu; faster than wildtype AKR1C4): 8 fold | Km (AKR1C3 Arg258Cys; AKR1C3 Arg258Cys (rs62621365), 17β-DHE formation): 75.8 ± 19.9 µM | CLINT (AKR1C3 Arg258Cys; AKR1C3 Arg258Cys, VMAX/KM): 0.03 nL/min/mg | VMAX (AKR1C3 Arg258Cys; AKR1C3 Arg258Cys, normalized to enzyme purity): 2.3 ± 0.1 picomoles·min^−1·mg^−1 | affinity for EXE of AKR1C3 Arg258Cys relative to wildtype (AKR1C3 Arg258Cys; lower affinity (KM) than wildtype AKR1C3): roughly 6 fold | CLINT (AKR1C2 Phe46Tyr): 7.8 nL/min/mg | metabolites formed (CBR1 [1]): both stereoisomers of DHE | Km (AKR1C4 Ser145Cys; AKR1C4 Ser145Cys (rs3829125), 17β-DHE formation): 9.6 ± 2.4 µM | CLINT (AKR1C4 Ser145Cys; AKR1C4 Ser145Cys, VMAX/KM): 0.61 nL/min/mg | VMAX (AKR1C4 Ser145Cys; AKR1C4 Ser145Cys, normalized to enzyme purity): 5.9 ± 1.1 picomoles·min^−1·mg^−1 | Km (AKR1C4; 17β-DHE formation): 9.7 ± 1.9 µM | CLINT (AKR1C4; VMAX/KM): 0.24 nL/min/mg | VMAX (AKR1C4): 2.3 ± 0.6 picomoles·min^−1·mg^−1 | VMAX (AKR1C4; listed as EXE): 2.3 ± 0.6 picomoles·min^−1·mg^−1 | Km (AKR1C3 Pro180Ser; AKR1C3 Pro180Ser (rs34186955), 17β-DHE formation): 11.2 ± 3.1 µM | CLINT (AKR1C3 Pro180Ser; AKR1C3 Pro180Ser, VMAX/KM): 0.32 nL/min/mg | VMAX (AKR1C3 Pro180Ser; AKR1C3 Pro180Ser, normalized to enzyme purity): 3.6 ± 0.6 picomoles·min^−1·mg^−1 | Km (AKR1C3 His5Gln; AKR1C3 His5Gln (rs12529), 17β-DHE formation): 17.9 ± 2.9 µM | CLINT (AKR1C3 His5Gln; AKR1C3 His5Gln, VMAX/KM): 0.21 nL/min/mg | VMAX (AKR1C3 His5Gln; AKR1C3 His5Gln, normalized to enzyme purity): 3.8 ± 0.1 picomoles·min^−1·mg^−1 | rate of EXE reduction by CBR1 relative to AKR1C2 (CBR1 [2]; VMAX, faster than AKR1C2): about 11 fold | rate of 17β-DHE formation by CBR1 relative to recombinant AKR1C enzymes (CBR1 [2]; more rapid than recombinant AKR1C enzymes): 11 to 403 fold | CLINT (CBR1 [2]; wildtype CBR1): 3.50 nL/min/mg | CLINT (CBR1 [2]; wildtype CBR1, listed as EXE): 3.5 nL/min/mg | VMAX (CBR1 [2]; wildtype CBR1, normalized to enzyme purity): 928 ± 244 picomoles·min^−1·mg^−1 | metabolites formed (AKR1C2): only 17β-DHE formation
Compound: C=C1C[C@@H]2[C@H](CC[C@]3(C)C(=O)CC[C@@H]23)[C@@]2(C)C=CC(=O)C=C12 [exemestane, 6-methylenandrosa-1,4-diene-3-17-dione]
